Assay results from different studies.
Protocols differ between the studies behind these lines.
TRPM8: Transient receptor potential cation channel subfamily M member 8 (TRPM8, Homo sapiens, UniProt Q7Z2W7)
LATS2: Serine/threonine-protein kinase LATS2 (LATS2, Homo sapiens, UniProt Q9NRM7)
AKR1B1: Aldo-keto reductase family 1 member B1 (AKR1B1, Homo sapiens, UniProt P15121)
SLC6A6: Sodium- and chloride-dependent taurine transporter (SLC6A6, Homo sapiens, UniProt P31641)

Compound	target	test	measurement	result
CCCCCCCP(=O)(C(C)C)C(C)C	TRPM8	calcium signal, agonist	EC50	4.73 µM
COc1ccc(NC(=O)[C@@H]2C[C@H](C)CC[C@H]2C(C)C)cc1	TRPM8	ion current, agonist, patch clamp	EC50	4 µM
OC1(c2ccc(-c3ccnc4[nH]cc(F)c34)cc2)CCNCC1	LATS2	enzyme activity, inhibitor, radiometric	IC50	0.0057 µM
COc1cc(/C=N/NC(=S)N/N=C\c2ccc(CCl)cc2)ccc1Oc1ccnc2cc(Cl)ccc12	AKR1B1	enzyme activity, inhibitor, absorbance	IC50	20.4 µM
NCCCC(=O)O	SLC6A6	binding, MST	Kd	26 µM
COc1cc(/C=N/NC(=S)NN=Cc2ccc([N+](=O)[O-])o2)ccc1Oc1ccnc2cc(Cl)ccc12	AKR1B1	enzyme activity, inhibitor	Ki	4.65 µM
NCCS(=O)(=O)O	SLC6A6	binding, MST	Kd	0.71 µM
CCCCCCCCCP(=O)(C(C)C)C(C)C	TRPM8	ion current, agonist, patch clamp	EC50	24.8 µM
CCCCCCCCCCCCCCCC(=O)O	Platelet glycoprotein 4 (CD36, Homo sapiens, UniProt P16671)	binding, SPR	Kd	247 µM
CCCCC(=O)Nc1ccc(-c2ccc3ncn(CCC)c(=O)c3c2)cn1	Phosphatidylinositol 5-phosphate 4-kinase type-2 gamma (PIP4K2C, Homo sapiens, UniProt Q8TBX8, del300-341)	binding, ITC	Kd	0.123 µM
Cc1cc(-c2ccnc3[nH]cc(F)c23)cc(F)c1[C@@]1(O)[C@H](C)CN(C2CCS(=O)(=O)CC2)C[C@@H]1C	LATS2	enzyme activity, inhibitor, radiometric	IC50	0.0055 µM
COc1cc(/C=N/NC(=S)N/N=C\c2ccc([N+](=O)[O-])cc2)ccc1Oc1ccnc2cc(Cl)ccc12	AKR1B1	enzyme activity, inhibitor, absorbance	IC50	16.6 µM
CNC(=O)c1ccccc1Nc1nc(Nc2ccc(N3CCNCC3)cc2)ncc1Cl	LATS2	target engagement in cells, BRET	IC50	0.211 µM
CNC(=O)C(C)(C(C)C)C(C)C	TRPM8	calcium signal, agonist	EC50	56.5 µM
Cc1cc(-c2ccnc3[nH]cc(F)c23)cc(F)c1[C@@]1(O)[C@H](C)CN(C(=O)CN)C[C@@H]1C	LATS2	binding, TR-FRET	Kd	0.00049 µM
COc1cc(/C=N/NC(=S)NN=Cc2sccc2C)ccc1Oc1ccnc2cc(Cl)ccc12	AKR1B1	enzyme activity, inhibitor, absorbance	IC50	15.9 µM
